Measurements as given in ChEMBL document CHEMBL2417466, “An extended pyrrolobenzodiazepine-polyamide conjugate with selectivity for a DNA sequence containing the ICB2 transcription factor binding site” (2013).
Blank lines part the entries; values can stand above or below the compound they belong to. The source made the active and inactive calls. The rule behind the calls is not given here.

Columns and labels:
[1] = Cytotoxicity against human NCI60 cells assessed as concentration required for total growth inhibition; type: functional
Outline: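 NCI 60 human tumor cell line screen. TGI is the concentration causing total growth inhibition, given as the mean across the 60-cell-line panel.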

[2] = Cytotoxicity against human NCI60 cells; type: functional; details: for CC50: read-out: LC50 (the source's name)
Outline: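 Screened in the NCI 60 human tumour cell-line panel. Values are GI50 (50% growth inhibition), TGI (total growth inhibition) and LC50 (50% lethality) concentrations, each reported as the mean across the 60-cell-line panel.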

DNA [3] = assay: Binding affinity to calf thymus DNA at 5 uM after 4 hrs by UV-visible spectrophotometric analysis; type: nucleic-acid assay; details: Bos taurus
Outline: (§1)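 Calf thymus DNA at 50 μM bp with ligand fixed at 5 μM. Buffer was 10 mM sodium phosphate, 1 mM EDTA, pH 7.00, with ≤0.3% DMSO. Incubated at 37 °C, then melted at 1 °C/min from 50–99 °C while monitoring absorbance at 260 nm. Buffer baseline subtracted and DMSO-corrected. ΔTm = Tm(DNA+ligand) − Tm(DNA), run in triplicate.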

DNA [4] = assay: Binding affinity to calf thymus DNA at 5 uM after 18 hrs by UV-visible spectrophotometric analysis; type: nucleic-acid assay; details: Bos taurus; outline: as §1
Homo sapiens [5] = species: Homo sapiens; assay: Binding affinity to 170 bp human DNA topoisomerase 2-alpha promoter ICB1 site at 1 uM after 17 hrs by DNase 1 footprinting assay
Outline: (§2)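 170 bp Topo IIα promoter fragment (ICB1 and ICB2) PCR-amplified from human genomic DNA, IR700 end-labeled, used at 4 nM final. Incubated in the dark for 17 h at room temperature. DNase I digestion for 8 min, stopped with EDTA. Denaturing sequencing gel with IR dye detection and G+A markers.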

NIH/3T3 [6] = assay: Binding affinity to topo 2-alpha ICB1 (5'-CAGGGATTGGCTGGT-3') in mouse NIH/3T3 cells nuclear extract assessed as inhibition of NF-Y transcription factor binding at 5 uM preincubated for 1.5 hrs and by electrophoretic mobility shift assay; type: cell-free
Outline: (§3)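 Nuclear extract from NIH3T3 cells grown in DMEM with 10% newborn calf serum. 5 μg extract held at 4 °C for 30 min in K-Hepes pH 7.9 buffer with poly(dI-dC). About 0.1 ng of 32P end-labeled double-stranded ICB1 or ICB2 oligonucleotide then added for 2 h at room temperature. Run on 4% native polyacrylamide gel at 4 °C with autoradiography. Cold and mutated oligonucleotides served as controls.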

Homo sapiens [7] = species: Homo sapiens; assay: Binding affinity to 170 bp human DNA topoisomerase 2-alpha promoter ICB2 site at 1 uM after 17 hrs by DNase 1 footprinting assay; outline: as §2
NIH3T3 = assay: Binding affinity to topo 2-alpha ICB2 (5'-CTACGATTGGTTCTT-3') in mouse NIH/3T3 cells nuclear extract assessed as inhibition of NF-Y transcription factor binding at 5 uM preincubated for 1.5 hrs by electrophoretic mobility shift assay; type: cell-free; outline: as §3
NIH/3T3 [8] = assay: Binding affinity to Topo 2-alpha ICB1 (5'-CAGGGATTGGCTGGT-3') in mouse NIH/3T3 cells nuclear extract assessed as inhibition of NF-Y transcription factor binding at 50 uM preincubated for 1.5 hrs by electrophoretic mobility shift assay; type: cell-free; outline: as §3
Homo sapiens [9] = species: Homo sapiens; assay: Binding affinity to 170 bp human DNA topoisomerase 2-alpha promoter ICB1 site at 5 uM after 17 hrs by DNase 1 footprinting assay; outline: as §2

Compound: CCOC(=O)c1csc(NC(=O)c2cc(NC(=O)c3cc(NC(=O)CCCOc4cc5c(cc4OC)C(=O)N4CCC[C@H]4C=N5)cn3C)cn2C)n1
TGI [1]: 28 nM | GI50 [2]: 2.9 nM | CC50 [2]: 8900 nM | ΔTm (DNA [3]): 17.7 °C | ΔTm (DNA [4]): 18.6 °C

Compound: COC(=O)c1cc(NC(=O)c2csc(NC(=O)c3cc(NC(=O)CCCOc4cc5c(cc4OC)C(=O)N4CCC[C@H]4C=N5)cn3C)n2)cn1C
TGI [1]: 50 nM | GI50 [2]: 2.8 nM | CC50 [2]: 9100 nM | ΔTm (DNA [3]): 19.9 °C | ΔTm (DNA [4]): 20.7 °C

Compound: COC(=O)c1cc(NC(=O)c2cc(NC(=O)c3csc(NC(=O)CCCOc4cc5c(cc4OC)C(=O)N4CCC[C@H]4C=N5)n3)cn2C)cn1C
TGI [1]: 30 nM | GI50 [2]: 1.4 nM | CC50 [2]: 4400 nM | ΔTm (DNA [3]): 17.4 °C | ΔTm (DNA [4]): 18.2 °C

ΔTm (DNA [3]): 8.1 °C | ΔTm (DNA [4]): 8.4 °C
Compound: CCOC(=O)c1csc(NC(=O)c2csc(NC(=O)c3cc(NC(=O)CCCOc4cc5c(cc4OC)C(=O)N4CCC[C@H]4C=N5)cn3C)n2)n1

Compound: CCOC(=O)c1nc(NC(=O)c2cc(NC(=O)c3nc(NC(=O)CCCOc4cc5c(cc4OC)C(=O)N4CCC[C@H]4C=N5)cn3C)cn2C)cn1C
TGI [1]: 141 nM | GI50 [2]: 4.2 nM | CC50 [2]: 12300 nM | ΔTm (DNA [3]): 15.7 °C | ΔTm (DNA [4]): 16.2 °C

Activity (Homo sapiens [5]): Active | Activity (Homo sapiens [7]): Active
Compound: COC(=O)c1cc(NC(=O)c2cc(NC(=O)CCCOc3cc4c(cc3OC)C(=O)N3CCC[C@H]3C=N4)cn2C)cn1C
inhibition (NIH/3T3 [6]): Active | inhibition (NIH3T3): Active

Compound: CCOC(=O)c1csc(NC(=O)c2csc(NC(=O)c3csc(NC(=O)CCCOc4cc5c(cc4OC)C(=O)N4CCC[C@H]4C=N5)n3)n2)n1
TGI [1]: 2040 nM | GI50 [2]: 282 nM | CC50 [2]: 15800 nM | ΔTm (DNA [3]): 10.7 °C | ΔTm (DNA [4]): 10.9 °C

Compound: CCOC(=O)c1nc(NC(=O)c2cc(NC(=O)c3cc(NC(=O)CCCOc4cc5c(cc4OC)C(=O)N4CCC[C@H]4C=N5)cn3C)cn2C)cn1C
TGI [1]: 37 nM | GI50 [2]: 3.8 nM | CC50 [2]: 6800 nM | ΔTm (DNA [3]): 17.6 °C | ΔTm (DNA [4]): 18.7 °C

ΔTm (DNA [3]): 7.1 °C | ΔTm (DNA [4]): 7.8 °C
Compound: CCOC(=O)c1csc(NC(=O)c2cc(NC(=O)c3csc(NC(=O)CCCOc4cc5c(cc4OC)C(=O)N4CCC[C@H]4C=N5)n3)cn2C)n1

Compound: CCOC(=O)c1nc(NC(=O)c2nc(NC(=O)c3nc(NC(=O)CCCOc4cc5c(cc4OC)C(=O)N4CCC[C@H]4C=N5)cn3C)cn2C)cn1C
TGI [1]: 1290 nM | GI50 [2]: 87.1 nM | CC50 [2]: 15400 nM | ΔTm (DNA [3]): 11.7 °C | ΔTm (DNA [4]): 12 °C

Compound: CCOC(=O)c1nc(NC(=O)c2nc(NC(=O)c3cc(NC(=O)CCCOc4cc5c(cc4OC)C(=O)N4CCC[C@H]4C=N5)cn3C)cn2C)cn1C
TGI [1]: 27 nM | GI50 [2]: 13.5 nM | CC50 [2]: 9500 nM | ΔTm (DNA [3]): 14.8 °C | ΔTm (DNA [4]): 15.2 °C

Compound: COC(=O)c1cc(NC(=O)c2cc(NC(=O)c3nc(NC(=O)CCCOc4cc5c(cc4OC)C(=O)N4CCC[C@H]4C=N5)cn3C)cn2C)cn1C
TGI [1]: 24 nM | GI50 [2]: 1.3 nM | CC50 [2]: 2300 nM | ΔTm (DNA [3]): 19.8 °C | inhibition (NIH/3T3 [8]): Active | Activity (Homo sapiens [7]): Active | inhibition (NIH3T3): Active | ΔTm (DNA [4]): 21.1 °C | Activity (Homo sapiens [9]): Active

Compound: COC(=O)c1cc(NC(=O)c2nc(NC(=O)c3nc(NC(=O)CCCOc4cc5c(cc4OC)C(=O)N4CCC[C@H]4C=N5)cn3C)cn2C)cn1C
TGI [1]: 37 nM | GI50 [2]: 3.8 nM | CC50 [2]: 6800 nM | ΔTm (DNA [3]): 15 °C | ΔTm (DNA [4]): 15.4 °C

Compound: COC(=O)c1cc(NC(=O)c2cc(NC(=O)c3cc(NC(=O)CCCOc4cc5c(cc4OC)C(=O)N4CCC[C@H]4C=N5)cn3C)cn2C)cn1C
TGI [1]: 32 nM | GI50 [2]: 15 nM | CC50 [2]: 1100 nM | ΔTm (DNA [3]): 18.7 °C | ΔTm (DNA [4]): 20.2 °C

Compound: COC(=O)c1cc(NC(=O)c2nc(NC(=O)c3cc(NC(=O)CCCOc4cc5c(cc4OC)C(=O)N4CCC[C@H]4C=N5)cn3C)cn2C)cn1C
TGI [1]: 20 nM | GI50 [2]: 3 nM | CC50 [2]: 6600 nM | ΔTm (DNA [3]): 16 °C | ΔTm (DNA [4]): 16.9 °C
